Assay: Toxicity liver stage against HepG2, at 10uM
Assay type: cell-based
Parameters: test concentration 10 uM, cell line HepG2-A16-CD81EGFP
Conditions: human, HepG2-A16-CD81EGFP cells; read-out: INHIBITION
How it was run: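 Uninfected HepG2-A16-CD81EGFP cells, 3 × 10^3 per well, 1536-well, plated on prespotted compound at 10 μM final, parasite-free screening media added to match infected plates; puromycin 10 μM positive, DMSO 0.5% negative; run in parallel with 48 h PbLuc assay at 37 °C, 5% CO2; viability by CellTiter-Glo luminescence, normalized to controls.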

SMILES | cytotoxicity at 10 µM [%]
CC(C)Oc1cccc(C(=O)C2CCCN(C(=O)c3cncs3)C2)c1 (centres undefined) | 3.19
COc1ccc(OC)c(CNc2c(O)c(=O)c2=O)c1 | 7.08
Cc1cc(C)nc(N2CCC(C(=O)Nc3n[nH]c(C)n3)CC2)n1 | 8.78
O=C(c1ccc2[nH]cnc2c1)N1CCC(Oc2cccnc2)CC1 | -12.8
CCOCc1cncc2c1CCN(S(=O)(=O)c1ccc(C)cc1)C2 | 11.2
O=C(Cc1cccs1)N1CCc2nnc(COc3cncnc3)n2CC1 | 8.61
CC(C)N1c2sc(-c3ccsc3)nc2CC1C(=O)NC1CCCC1 (centres undefined) | 9.1
Cc1noc([C@@]23CCO[C@@H]2CCN(C(=O)CCC(C)C)C3)n1 | 10.3
Cn1cc(CN2CC[C@H]3C[C@@H](c4nc(C5CC5)cs4)O[C@@H]3C2)cn1 | 8.84
CNC(=O)C1Cn2ccnc2C2(CCN(C(=O)c3ccccn3)CC2)O1 (centres undefined) | -144
CCN(CC)C(=O)c1ccn(COc2cccc(Cl)c2Cl)n1 | 49.4
Cc1cc(C)n(CCC(=O)N2CCC(c3nc(C)no3)CC2)n1 | 23.3
CCn1nc(C)c2nc(C(C)C)nc(NCC(C)C)c21 | 15.5
Cc1noc(C)c1-c1cncc(C2CCCN2Cc2ncc[nH]2)n1 (centres undefined) | -8.89
O=C(Cc1ccsc1)N1CCCCC1c1ccn2ccnc2n1 (centres undefined) | -9.91
Cc1cccc(Oc2nccnc2C2CCN(C(=O)C(C)(C)N)CC2)c1 | -9.44
CN1CC(=O)N(C2CCNCC2)Cc2c(NCC(C)(C)C)ncnc21 | 6.2
CC(C)c1nc(CS(=O)(=O)Cc2noc(C3CC3)n2)cs1 | 6.16
COc1cc(Br)c(CNC(C)c2nnc3n2CCC3)cc1OC (centres undefined) | -43.2
COc1ccc2c(c1)CC(NCc1cccc(CO)c1)CC2 (centres undefined) | -51.8
CN1CCN(c2ccc(NCc3ccc([S+](C)[O-])cc3)cn2)CC1 (centres undefined) | 9.84
CCC(=O)NCC(=O)N(C)C(c1ccc(Cl)cc1)c1cccnc1 (centres undefined) | 3.88
NC(=O)CCN(CC(=O)NCc1cccs1)c1ccc(F)cc1 | 8.75
CCSCc1ccc(C(=O)N2CCCN(CC)CC2)cc1 | -5.95
CCc1c(NCc2ccncc2)cnn1CC(C)C | 7.81
CCS(=O)(=O)N(C)C1CCN(C(=O)c2ccc(Cl)cc2)CC1 | -5.87
CSCC(C)(O)CNC(=O)c1ccc(F)cc1Br (centres undefined) | 0.369

SMILES | cytotoxicity at 10 µM [%]
CCN1CCN(C(=O)c2ccnc(N(C)C)c2)CC1 | -0.0916
COc1cc(C(=O)N(Cc2cccs2)C2CC2)cc2c1OCCO2 | 8.45
CC(C(=O)N1CCCC1)N1CCCN(C(=O)Oc2ccccc2)CC1 (centres undefined) | 3.4
COc1ncccc1C(=O)N1CCCC1c1nc(-c2ccccc2)n[nH]1 (centres undefined) | -8.76
Clc1ccc2cccnc2c1CN1CCn2c(nnc2C2CC2)C1 | -2.19
CC(C)(CO)CCCNC(=O)NC1(C)Cc2ccccc2C1 | -1
COc1ccc(N(Cc2ccco2)C(=O)C2CCOC2)cc1F (centres undefined) | -10.8
COc1ccc(NC(=O)c2ccccc2NCc2ncnn2C)cc1 | 2.06
CC1CN(C)CCN1C(=O)Nc1nc(-c2cccn2C)cs1 (centres undefined) | -2.38
Cc1ncsc1CNC(=O)N(Cc1ccccc1)CC(C)(C)O | -10.2
CCNC(=O)CN(CC)Cc1nc2c(F)cccc2n1CC | 9.57
COc1ccc2nc(C)c(C(=O)NCCN3CCS(=O)(=O)CC3)cc2c1 | -15.2
CC(Sc1nnc(C2CC2)n1CC(N)=O)c1ccc(F)cc1F (centres undefined) | -1.7
CO[C@H]1CC[C@H]2[C@H]1OCCN2C(=O)c1nn(C)c2ccccc12 | 5.33
Cc1ccc(N2CCC3(CCN(Cc4csc(C)n4)C3=O)C2)nn1 (centres undefined) | -111
c1cc(CN2CCCC3(CCN(CC4CCCO4)CC3)C2)n[nH]1 (centres undefined) | -101
COc1ccc(CN2Cc3cn(C)nc3C(COCC3CC3)C2)cc1 (centres undefined) | -78.5
COCC(=O)N1CCC2(CCCN(Cc3cnn(C)c3)C2)C1 (centres undefined) | -73.3
CCNc1nc(-c2cccnc2)c(-c2ccnc(NS(C)(=O)=O)n2)s1 | -12.3
CCn1nc(CC(C)C)cc1C(=O)NCc1c(C)cc(C)nc1OC | 1.66
CNC(=O)c1n[nH]c2c1C(c1cccc3nsnc13)CC(=O)N2 (centres undefined) | -13
Cc1cccc(=O)n1CCC(=O)N1CC[C@@](O)(C2CCC2)[C@H](C)C1 | 5.8
O=C(NCCc1noc(C2CCCC2)n1)c1cn2ccsc2n1 | -0.454
COC(=O)C1CCN(CC2(c3ccc(C)cn3)CCNCC2)CC1 | -0.471
Cc1cnc(NCC(C)(C)N2CCN(C)CC2)nc1 | -4.52
CCn1c(C)nnc1SCCNC(=O)Cn1cnc2ccccc2c1=O | 8.28
O=C(O)c1cc(-c2cccnc2)cc(S(=O)(=O)NCc2ccccn2)c1 | -49.9

Reference: ChEMBL document CHEMBL4513216, “Probing the Open Global Health Chemical Diversity Library for Multistage-Active Starting Points for Next-Generation Antimalarials” (ACS Infect Dis, 2020)
